Laboratory results taken from ChEMBL document CHEMBL1121585, “Inhibitors of phenylethanolamine N-methyltransferase and epinephrine biosynthesis. 1. Chloro-substituted 1,2,3,4-tetrahydroisoquinolines” (J Med Chem, 1980).

Columns and labels:
Type in all cases: functional
Mus musculus [1] = assay: Minimum active dose(MAD) for decrease in norepinephrine (NE) / epinephrine(E) was measured in mice (po)
Summary of the method: (§1)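 Male Charles River mice, 30–40 g, groups of five. Oral dosing in 1% methylcellulose twice daily for 7 days, plus a final morning dose. Killed 2 h later; adrenals homogenised in 0.4 N HClO4 and alumina-extracted. E and NE measured.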

Mus musculus [2] = assay: Maximum inactive dose(MID) for decrease in norepinephrine (NE) / epinephrine(E) was measured in mice (po); summary of the method: as §1
Rattus norvegicus = assay: Phenylethanolamine N-methyl-transferase inhibition determined as of [3H]epinephrine biosynthesis in rats at 50 mg/kg (po)
Mus musculus [3] = assay: Minimum active dose(MAD) for decrease in norepinephrine (NE) / epinephrine(E) ratio was measured in mice (po); summary of the method: as §1

SMILES: Clc1ccc2c(c1Cl)CNCC2
- MAD (Mus musculus [1]): 5 mg/kg
- MID (Mus musculus [2]): 2.5 mg/kg

SMILES: Clc1cc(Cl)c2c(c1Cl)CNCC2
- MID (Mus musculus [2]): 100 mg/kg
- inhibition in vivo at 50 mg/kg (Rattus norvegicus): 16%

SMILES: Clc1cccc2c1CNCC2
- MAD (Mus musculus [3]): 7.5 mg/kg
- MID (Mus musculus [2]): 2.5 mg/kg
- inhibition in vivo at 50 mg/kg (Rattus norvegicus): 45%

SMILES: Clc1ccc2c(c1)CNCC2
- MAD (Mus musculus [3]): 12.5 mg/kg
- MID (Mus musculus [2]): 7.5 mg/kg
- inhibition in vivo at 50 mg/kg (Rattus norvegicus): 78%

SMILES: Clc1cc2c(c(Cl)c1Cl)CNCC2
- MID (Mus musculus [2]): 50 mg/kg
- inhibition in vivo at 50 mg/kg (Rattus norvegicus): 25%

SMILES: Clc1c(Cl)c(Cl)c2c(c1Cl)CCNC2
- MAD (Mus musculus [3]): 100 mg/kg
- MID (Mus musculus [2]): 25 mg/kg
